Screening results as filed in PubChem BioAssay.
HSF1 inhib: HSF1 inhibition | NIH3T3-HGL HSE-luciferase, MG132-induced, luminescence 8 h; stronger effect = lower value | activity change, negative = inhibition, % at 7.5 µM (by protocol) | actives 0.77% (n = 300,000);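 active = more than half of replicate wells show activity change below -50%, luminescence cut by over half; inconclusive = some wells, but at most half, below -50%; inactive = no replicate well below -50%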;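 note: luciferase reports HSF-1 transcriptional activity via heat shock element; 0% = median of DMSO wells and -100% = zero luminescence signal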
HSF1 activator: increases HSF-1 driven luciferase reporter signal | NIH3T3-HGL HSF-1 luciferase reporter, MG132, 8 h; 100% = twice DMSO control signal | activation, % at 9 µM | actives 1.7% (n = 300,000) | AID 504408;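 active = mean replicate activation of at least 50% with a set share of replicates each reaching 50%; inconclusive = only one of those two conditions met; inactive = mean below 50% and too few replicates reaching it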;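 note: 0% = median of the neutral control wells and 100% = twice that signal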
HIF activator: HIF pathway transcriptional activation; U2OS HRE-luciferase reporter, luminescence; normalized: DMSO 0%, desferrioxamine 100%; activation, % at 7.5 µM (by protocol); actives 0.32% (n = 300,000);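 active = mean activation of at least 10% of the iron chelator positive control signal, with at least half of replicates also reaching 10%; inconclusive = mean and replicate majority disagree about reaching 10%; inactive = mean and most replicates under 10%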
T cruzi repl: T. cruzi replication inhibition | inhibition, % (test concentration not listed) | actives 1.4% (n = 300,000) | T. cruzi beta-gal in NIH3T3, luminescence, 90 h;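 active = mean inhibition across valid replicates above about 55%, limit read from the data; inconclusive = mean below that limit but half or more replicates reach it; inactive = mean below it, under half of replicates reach it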;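 note: signal also drops with host cell toxicity which is not excluded here; 0% = plate median of DMSO wells and 100% = zero luminescence signal; higher percent means less beta-gal luminescence so fewer parasites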
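assay system = mouse NIH/3T3 fibroblasts infected with β-gal-expressing T. cruzi Tulahuen C4 | input = 5,000 NIH/3T3 host cells per well | buffer or medium = DMEM plus 2% FBS | timing = 3 h host attachment, then at least 90 h co-culture | measured by = GalScreen luminescence, 60 min | evaluation = luminescence reflecting intracellular parasite burden, expressed as percent inhibition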
Calb FLC: affects C. albicans growth with fluconazole. actives 0.57% (n = 300,000). growth inhibition, % (no concentration beside the values). C. albicans CaCi-2 + fluconazole, Alamar Blue growth, 48 h;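 active = growth inhibition above about 58% in most replicates, limit read from the data, passing the limit was not always enough; inconclusive = exactly half the replicates above a set limit; inactive = most replicates below a set limit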;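 note: all wells also contain fluconazole at 8 µg/ml as a sub-toxic cotreatment; 0% = median of DMSO wells and 100% = median of geldanamycin control wells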
Starred values were filed as active, the others as inactive; ? = inconclusive; . = not tested or not shown. Compounds with a hit are over-represented: about 4.4% of the library has one in this group of screens.

SMILES | HSF1 inhib | HSF1 activator | HIF activator | T cruzi repl | Calb FLC
O=C(COc1ccccc1)Nc1nnc(-c2ccc(F)cc2)o1 | -4 | -1 | 0 | 4 | 64
COc1ccccc1NC(=O)C1=C(C)NC2=C(C(=O)CC(c3ccc(OC)c(OC)c3)C2)C1c1coc2ccccc2c1=O (stereo not drawn) | 30 | 67* | 0 | 37 | 24
COc1cccc(/C=C2\N=C(SC)SC2=O)c1OC | 31 | 56* | 0 | 2 | -4
CCC(C(=O)N1CCC(N2CCCCC2)CC1)n1nc(C)c2sc3ccccc3c2c1=O (stereo not drawn) | 12 | 9 | 0 | -19 | 3
O=C(CN1C(=O)CCC1=O)NNc1ccc2ccccc2c1 | . | . | . | . | 100*
CCN(CC)CCNc1cc(C)c(C#N)c2nc3ccccc3n12 | -5 | 3 | 2 | 57* | 7
CCCc1c(O)nc(SCC(=O)N2CCCCC2)[nH]c1=O | -4 | -1 | -35 | 1 | 6
CN(C)CC(C)(C)CN=Cc1c(O)[nH]c2ccccc12 | 7 | 22 | 0 | 61* | 27
COc1ccc(OCC(=O)Nc2ccc3c(c2)nc(CCN2CCN(C)CC2)n3C)cc1 | 26 | 53* | 1 | 8 | -1
COc1ccc(C(=O)/C=C/c2ccccc2)c(O)c1 | 18 | 33 | 3 | -17 | 0
COc1ccc(-c2noc(-c3ccc(Cl)cc3[N+](=O)[O-])n2)cc1OC | 25 | 53* | 3 | -6 | -3
CC1(c2nnc(Cc3ccccc3)o2)CC(c2ccc(F)cc2)=NO1 (stereo not drawn) | -6 | -23 | 0 | -15 | -10
CCCSc1nc2cc(S(=O)(=O)N3CCOCC3)ccc2n1CC | 3 | 9 | 0 | 13 | 7
Cc1ccc(CNC(=O)c2cn(C3CCCCC3)c(=O)c3c2c2ccccc2n3C)o1 | 55 | 79* | -1 | 16 | 9
COc1cccc2sc3ccc(C#CC4(O)CCCCC4)cc3c(=O)c12 | -4 | -22 | 4 | 46 | -20
COc1ccc(/C=C/C(=O)c2ccc(O)cc2)cc1COc1ccc(F)cc1 | 59 | 83* | 0 | -4 | 19
COc1ccc(N2C(C)=CS/C2=C(/C#N)c2nnc(N3CCOCC3)n2-c2ccccc2)cc1 | -7 | -12 | . | 19 | -4
Cc1ccc(-c2nn(-c3ccccc3)cc2CO)cc1 | 1 | 17 | 2 | 1 | 0
COc1ccccc1CNc1ccc([N+](=O)[O-])cc1C | 27 | 55* | 0 | 13 | 9
COc1cc(C(C)=O)ccc1COc1ccc(C(=O)O)cc1OC | -2 | 11 | 0 | -7 | 10
Cc1ccc(S(=O)(=O)CC(=O)Nc2nccs2)cc1 | -6 | -2 | 2 | -8 | -5
COc1cccc(/C=N/NC(=O)c2cccs2)c1 | 15 | 63* | 4 | 6 | -1
COc1cc(C(=O)OCc2cc(=O)c(O)co2)ccc1OC(F)F | 2 | -14 | 0 | 7 | 102*
COc1cc(OC)cc(C(=O)Nc2cccc(N3CCCC3)c2)c1 | 0 | -3 | 0 | 68* | -19
COc1ccc(CCNC(=O)C2=CCN(S(=O)(=O)c3ccc(F)cc3)CC2)cc1OC | 4 | -15 | 0 | 8 | 26
SMILES | HSF1 inhib | HSF1 activator | HIF activator | T cruzi repl | Calb FLC
Cc1ccc(-c2ccc(=O)n(CCC(=O)NCCN3CCCCC3C)n2)cc1 (stereo not drawn) | -75* | -80 | 0 | 6 | .
COc1cccc(CC2(CO)CCCN(Cc3ccc(-c4ccco4)cc3)C2)c1 (stereo not drawn) | 0 | 14 | 0 | 58* | -30
O=C1/C(=C/c2ccco2)CCC1C1CCCC1 (stereo not drawn) | 42 | 61* | 3 | -9 | -7
CCOC(=O)c1c(-c2ccccc2)csc1NC(=O)c1cccc(N2C(=O)CCC2=O)c1 | 28 | 85* | 0 | -8 | 6
COc1ccccc1CNC(=O)CN1C(=O)COc2ccc(S(=O)(=O)NC3CCCC3)cc21 | 3 | 15 | 0 | 2 | -3
O=C(C1=C[C@@H](c2csc3ccccc23)C[C@@H](OCc2ccc(CO)cc2)O1)N1CCN(Cc2ccc3c(c2)OCO3)CC1 | 1 | 6 | 1 | 22 | -3
C=C1SC(Nc2c(C)cc(C)cc2C)=NC12CCCCC2 | -46 | -57 | 0 | 67* | 0
CCN(CCCNC(=O)CNC(=O)c1nn(-c2ccc(OC)cc2OC)c(=O)c2ccccc12)c1cccc(C)c1 | 59 | 61* | -1 | 6 | 31
C=CCn1c(O)c(N=NC(=S)Nc2ccc(OC)cc2)c2ccccc21 | -16 | -2 | -1 | 43 | 108*
COc1ccc(C(=O)Nn2c(CCC(=O)O)ccc2-c2ccc(C)cc2)cc1OC | 6 | 8 | 0 | -17 | -5
O=C(Nc1nc(-c2ccco2)c(-c2ccco2)s1)c1cnccn1 | 6 | 1 | -22 | 70* | .
C[n+]1c(/C=C/c2ccc3c(c2)OCO3)ccc2ccccc21 | -72* | -76 | 1 | 33 | -28
CCN(CC)S(=O)(=O)c1ccc(NC(=S)Nc2ccc(F)cc2)cc1 | -8 | -26 | 2 | -12 | -4
O=C(OCc1cnc(Cl)s1)c1ccccc1Cl | 5 | 25 | -1 | 10 | -6
CCC(=O)N1CCCN(S(=O)(=O)c2ccc(C)cc2)C1c1ccc(OC)cc1 (stereo not drawn) | 2 | 7 | -1 | 2 | 1
C=CCn1c(SCc2ccccc2Cl)nnc1-c1sc2nc(C)cc(C)c2c1N | -9 | -13 | 0 | 63* | -2
Cc1ccnc(NC(=O)CNC(=O)c2sc3ccccc3c2Cl)c1 | -12 | -6 | -14 | 11 | -1
COc1cc(NC(=O)c2cc3cccc(OC)c3o2)cc(C(=O)Nc2cccc(C(F)(F)F)c2)c1 | -67* | -74 | 1 | 19 | -3
O=C(N/N=C/c1cccs1)c1ccc2c(c1)OCO2 | 16 | 26 | 1 | -15 | -4
CCN(Cc1ccncc1)C(=O)c1cc(COc2c(C)cccc2C)on1 | 5 | 25 | 1 | 57* | -3
O=C(NNc1ccc([N+](=O)[O-])cc1)c1ccccc1Cl | -1 | 7 | 0 | -4 | 92*
CCOC(=O)/C=C/C(=O)OCC(=O)N1CCN(C(=O)c2ccco2)CC1 | 28 | 32 | 0 | -31 | -9
CSc1ccc(C2c3[nH]c4ccccc4c3CCN2C(=O)c2ccnn2C)cc1 (stereo not drawn) | 41 | ? | 3 | 20 | 92*
Cc1ccccc1NC(=S)NC(NC(=O)COc1ccccc1)C(Cl)(Cl)Cl (stereo not drawn) | 1 | 21 | 0 | 9 | 2
N/C(CSc1nc(-c2ccccc2)c(-c2ccccc2)o1)=N\O | -4 | 0 | -7 | 10 | 2
